Experimental data published in ChEMBL document CHEMBL3232924, “Synthesis and biological evaluation of novel bis-aromatic amides as novel PTP1B inhibitors” (Bioorg Med Chem Lett, 2014).
The source made the active and inactive calls. The calls are words filed in the database; no cut-off is given here.

Legend:
[1] = target: T1, Tyrosine-protein phosphatase non-receptor type 1 (Homo sapiens) (UniProt P18031); test: Inhibition of PTP1B (unknown origin) using pNPP as substrate at 20 ug/ml
T1 sequence (whole entry): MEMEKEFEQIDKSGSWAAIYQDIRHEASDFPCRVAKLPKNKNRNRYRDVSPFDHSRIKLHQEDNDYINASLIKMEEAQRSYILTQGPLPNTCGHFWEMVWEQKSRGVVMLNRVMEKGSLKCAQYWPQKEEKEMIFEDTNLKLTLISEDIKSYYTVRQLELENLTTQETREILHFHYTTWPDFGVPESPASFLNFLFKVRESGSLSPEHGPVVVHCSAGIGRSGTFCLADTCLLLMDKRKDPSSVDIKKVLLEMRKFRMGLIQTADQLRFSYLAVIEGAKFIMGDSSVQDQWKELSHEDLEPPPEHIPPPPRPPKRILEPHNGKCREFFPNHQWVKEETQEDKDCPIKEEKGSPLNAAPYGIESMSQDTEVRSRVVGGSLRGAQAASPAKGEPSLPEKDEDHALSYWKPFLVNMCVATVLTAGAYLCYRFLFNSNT

[2] = target: T2, Tyrosine-protein phosphatase non-receptor type 1 (Homo sapiens, UniProt P18031); test: Inhibition of PTP1B (unknown origin) using pNPP as substrate
T2 sequence (P18031 whole entry): T1 sequence (whole entry)

[3] = target: T3, Tyrosine-protein phosphatase non-receptor type 2 (Homo sapiens, UniProt P17706); test: Inhibition of TCPTP (unknown origin) using pNPP as substrate
T3 sequence (P17706 whole entry): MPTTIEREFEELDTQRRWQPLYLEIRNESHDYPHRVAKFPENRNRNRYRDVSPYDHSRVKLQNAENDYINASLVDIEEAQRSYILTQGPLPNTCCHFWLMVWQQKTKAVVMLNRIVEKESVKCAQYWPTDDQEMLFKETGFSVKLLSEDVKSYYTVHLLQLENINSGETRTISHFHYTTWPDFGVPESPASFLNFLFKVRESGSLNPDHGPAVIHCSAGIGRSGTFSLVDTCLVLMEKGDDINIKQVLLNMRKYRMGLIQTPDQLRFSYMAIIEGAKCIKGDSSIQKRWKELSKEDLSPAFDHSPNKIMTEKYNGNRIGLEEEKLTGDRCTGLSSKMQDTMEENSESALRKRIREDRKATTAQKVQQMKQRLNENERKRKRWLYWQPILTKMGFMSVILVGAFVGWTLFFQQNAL

Homo sapiens = organism: Homo sapiens; test: Selectivity ratio of IC50 for TCPTP (unknown origin) to IC50 for PTP1B (unknown origin)
Outline: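 Colorimetric assay with pNPP as substrate, run the same way for PTP1B and TCPTP. IC50 was obtained by regression analysis and reported as mean ± SD of three replications. The selectivity ratio is TCPTP IC50 divided by PTP1B IC50.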

[4] = target: Receptor-type tyrosine-protein phosphatase F (Homo sapiens, UniProt P10586); test: Inhibition of LAR (unknown origin) using 3-o-methylfluorescein phosphate as substrate at 20 ug/ml
Chain of Receptor-type tyrosine-protein phosphatase F (P10586 whole entry): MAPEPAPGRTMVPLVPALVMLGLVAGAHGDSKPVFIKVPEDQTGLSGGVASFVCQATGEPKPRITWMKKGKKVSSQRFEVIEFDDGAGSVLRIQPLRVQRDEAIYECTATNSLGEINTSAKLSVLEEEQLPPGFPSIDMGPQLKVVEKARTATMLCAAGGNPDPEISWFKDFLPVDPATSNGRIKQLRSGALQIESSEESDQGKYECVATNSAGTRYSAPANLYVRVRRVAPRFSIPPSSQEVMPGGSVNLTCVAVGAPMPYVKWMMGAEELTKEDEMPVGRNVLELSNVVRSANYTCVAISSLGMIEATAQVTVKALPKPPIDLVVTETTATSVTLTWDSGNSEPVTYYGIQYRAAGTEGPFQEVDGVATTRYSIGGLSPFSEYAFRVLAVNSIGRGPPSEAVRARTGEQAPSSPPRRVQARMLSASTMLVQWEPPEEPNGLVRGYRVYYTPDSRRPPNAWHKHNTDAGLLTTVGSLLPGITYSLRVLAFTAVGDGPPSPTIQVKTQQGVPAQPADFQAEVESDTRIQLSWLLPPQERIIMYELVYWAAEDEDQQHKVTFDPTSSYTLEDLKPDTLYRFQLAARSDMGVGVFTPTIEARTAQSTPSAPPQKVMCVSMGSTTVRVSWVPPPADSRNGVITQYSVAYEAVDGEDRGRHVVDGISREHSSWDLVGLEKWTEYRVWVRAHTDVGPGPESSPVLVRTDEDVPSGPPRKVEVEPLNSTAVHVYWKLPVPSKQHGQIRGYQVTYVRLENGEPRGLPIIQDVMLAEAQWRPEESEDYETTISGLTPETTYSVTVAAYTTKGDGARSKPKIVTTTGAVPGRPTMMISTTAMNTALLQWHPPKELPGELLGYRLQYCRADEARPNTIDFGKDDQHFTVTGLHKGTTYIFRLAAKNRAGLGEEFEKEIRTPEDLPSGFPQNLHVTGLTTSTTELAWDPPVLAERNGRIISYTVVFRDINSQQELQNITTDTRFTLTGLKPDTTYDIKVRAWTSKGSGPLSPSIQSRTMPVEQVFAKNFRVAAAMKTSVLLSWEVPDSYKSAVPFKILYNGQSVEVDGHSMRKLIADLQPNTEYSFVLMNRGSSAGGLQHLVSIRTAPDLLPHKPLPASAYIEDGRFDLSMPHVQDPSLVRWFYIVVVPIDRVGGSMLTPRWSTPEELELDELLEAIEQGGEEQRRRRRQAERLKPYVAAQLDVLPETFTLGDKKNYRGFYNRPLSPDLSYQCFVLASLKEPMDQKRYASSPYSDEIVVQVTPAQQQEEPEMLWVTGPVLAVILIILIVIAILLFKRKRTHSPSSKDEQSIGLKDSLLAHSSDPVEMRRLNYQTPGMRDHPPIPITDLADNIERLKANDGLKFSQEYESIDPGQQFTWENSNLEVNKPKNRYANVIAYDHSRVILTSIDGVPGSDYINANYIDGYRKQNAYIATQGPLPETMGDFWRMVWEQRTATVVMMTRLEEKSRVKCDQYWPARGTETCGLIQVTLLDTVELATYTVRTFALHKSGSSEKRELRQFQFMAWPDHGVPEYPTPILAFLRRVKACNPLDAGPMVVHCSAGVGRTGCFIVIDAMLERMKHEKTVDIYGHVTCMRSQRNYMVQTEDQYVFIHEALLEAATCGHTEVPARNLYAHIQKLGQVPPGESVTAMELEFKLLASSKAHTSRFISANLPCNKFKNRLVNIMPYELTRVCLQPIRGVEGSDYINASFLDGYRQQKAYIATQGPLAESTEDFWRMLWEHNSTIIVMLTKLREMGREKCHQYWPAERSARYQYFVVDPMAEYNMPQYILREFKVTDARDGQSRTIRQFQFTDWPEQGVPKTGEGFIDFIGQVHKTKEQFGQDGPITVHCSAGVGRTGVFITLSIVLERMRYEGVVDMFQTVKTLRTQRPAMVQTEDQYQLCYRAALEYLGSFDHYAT

[5] = target: T4, Tyrosine-protein phosphatase non-receptor type 6 (Homo sapiens, UniProt P29350); test: Inhibition of SHP-1 (unknown origin) using 3-o-methylfluorescein phosphate as substrate at 20 ug/ml
T4 sequence (P29350 whole entry): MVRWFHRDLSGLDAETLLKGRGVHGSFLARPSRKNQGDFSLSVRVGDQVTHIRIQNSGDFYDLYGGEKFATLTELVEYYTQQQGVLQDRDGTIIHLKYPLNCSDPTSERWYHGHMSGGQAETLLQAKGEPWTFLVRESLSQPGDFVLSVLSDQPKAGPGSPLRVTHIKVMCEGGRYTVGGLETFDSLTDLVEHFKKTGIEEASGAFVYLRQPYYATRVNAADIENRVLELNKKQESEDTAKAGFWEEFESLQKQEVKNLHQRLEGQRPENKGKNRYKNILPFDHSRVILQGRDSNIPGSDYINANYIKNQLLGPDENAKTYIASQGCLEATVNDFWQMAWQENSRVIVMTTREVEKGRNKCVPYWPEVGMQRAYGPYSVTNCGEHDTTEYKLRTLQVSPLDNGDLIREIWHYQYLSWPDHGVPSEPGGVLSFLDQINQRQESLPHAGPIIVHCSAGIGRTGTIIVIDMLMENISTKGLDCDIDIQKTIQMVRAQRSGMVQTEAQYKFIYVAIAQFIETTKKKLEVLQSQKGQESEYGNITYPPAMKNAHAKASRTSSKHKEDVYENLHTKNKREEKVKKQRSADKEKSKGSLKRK

[6] = target: T5, Tyrosine-protein phosphatase non-receptor type 11 (Homo sapiens) (UniProt Q06124); test: Inhibition of SHP-2 (unknown origin) using 3-o-methylfluorescein phosphate as substrate at 20 ug/ml
T5 sequence (whole entry): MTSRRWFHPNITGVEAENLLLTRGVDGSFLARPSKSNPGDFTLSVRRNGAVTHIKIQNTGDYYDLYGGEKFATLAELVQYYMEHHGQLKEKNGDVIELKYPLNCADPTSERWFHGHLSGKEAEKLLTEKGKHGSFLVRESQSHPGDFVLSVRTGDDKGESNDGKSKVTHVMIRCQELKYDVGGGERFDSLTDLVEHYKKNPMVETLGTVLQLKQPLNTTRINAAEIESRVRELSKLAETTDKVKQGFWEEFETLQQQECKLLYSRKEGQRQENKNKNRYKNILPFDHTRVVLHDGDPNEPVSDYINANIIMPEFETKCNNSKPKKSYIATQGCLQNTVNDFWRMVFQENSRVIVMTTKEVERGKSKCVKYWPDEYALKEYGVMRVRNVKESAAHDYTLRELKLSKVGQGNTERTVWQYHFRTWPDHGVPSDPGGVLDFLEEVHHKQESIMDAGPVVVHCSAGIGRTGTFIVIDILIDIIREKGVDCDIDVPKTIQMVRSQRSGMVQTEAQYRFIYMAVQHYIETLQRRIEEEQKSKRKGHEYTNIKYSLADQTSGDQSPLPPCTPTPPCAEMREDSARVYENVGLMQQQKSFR

[7] = target: T1, Tyrosine-protein phosphatase non-receptor type 1 (Homo sapiens); test: Fast-binding inhibition of PTP1B (unknown origin) using pNPP as substrate
[8] = target: T1, Tyrosine-protein phosphatase non-receptor type 1 (Homo sapiens); test: Competitive inhibition of PTP1B (unknown origin) using pNPP as substrate by Lineweaver-Burk plot analysis
Outline: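 Kinetic analysis: initial velocities were measured across various pNPP concentrations at several fixed inhibitor concentrations. Inhibition mode was assigned from Lineweaver–Burk double-reciprocal plots.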

CHO = test: Inhibition of PTP1B in CHO cells overexpressing human insulin receptor assessed as increase in insulin-stimulated tyrosine phosphorylation of insulin receptor beta at 5 to 20 uM by immunoblot analysis; format: cell-based; conditions: Cricetulus griseus
Outline: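 CHO cells overexpressing human insulin receptor were treated with compound, with DMSO as negative control. Tyrosine-phosphorylated insulin receptor β was detected by immunoblot.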

[9] = target: T6, Tyrosine-protein phosphatase non-receptor type 2 (Homo sapiens) (UniProt P17706); test: Inhibition of TCPTP (unknown origin) using pNPP as substrate at 20 ug/ml
T6 sequence (whole entry): T3 sequence (P17706 whole entry)

[10] = target: T4, Tyrosine-protein phosphatase non-receptor type 6; test: Inhibition of SHP-1 (unknown origin) using 3-o-methylfluorescein phosphate as substrate
Outline: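 SHP-1 activity was read with 3-O-methylfluorescein phosphate (OMFP) as substrate. IC50 was derived by regression analysis and given as mean ± SD of three replications.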

[11] = target: T7, Tyrosine-protein phosphatase non-receptor type 11 (Homo sapiens, UniProt Q06124); test: Inhibition of SHP-2 (unknown origin) using 3-o-methylfluorescein phosphate as substrate
T7 sequence (Q06124 whole entry): T5 sequence (whole entry)
Outline: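 Phosphatase activity was measured with 3-O-methylfluorescein phosphate (OMFP) as substrate, in the same assay format used for SHP-1. IC50 was obtained by regression analysis and reported as mean ± SD of three replicates.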

Row | inhibition [1] | IC50 [2] | inhibition [4] | Compound | other results
1 | 38.1% |  |  | O=C(Nc1ccc(-c2ccc(NC(=O)c3cccs3)cc2)cc1)c1cccs1 | 
2 | 61% | 14.6 µM |  | O=C(Nc1ccc(-c2ccc(NC(=O)C3CCN(C(=O)C4CCCCC4)CC3)cc2)cc1)C1CCN(C(=O)C2CCCCC2)CC1 | 
3 | 94% | 2.34 µM | < 50% | O=C(Nc1ccc(-c2ccc(NC(=O)C3CCN(C(=O)c4ccco4)CC3)cc2)cc1)C1CCN(C(=O)c2ccco2)CC1 | IC50 [3]: 12.4 µM; Ratio IC50 (Homo sapiens): 5.29; inhibition [5]: < 50%; inhibition [6]: < 50%; inhibition [7]: Active; inhibition [8]: Active; inhibition (CHO): Active
4 | 95.3% | 5.04 µM | < 50% | O=C(Nc1ccc(-c2ccc(NC(=O)C3CCN(C(=O)c4ccc(F)cc4)CC3)cc2)cc1)C1CCN(C(=O)c2ccc(F)cc2)CC1 | inhibition [9]: < 50%; inhibition [5]: < 50%; inhibition [6]: < 50%
5 | 70% | 12.2 µM |  | CC(C)CC(=O)N1CCC(C(=O)Nc2ccc(-c3ccc(NC(=O)C4CCN(C(=O)CC(C)C)CC4)cc3)cc2)CC1 | 
6 | 82.1% | 7.14 µM | < 50% | O=C(Nc1ccc(-c2ccc(NC(=O)C3CCCCC3)cn2)cc1)C1CCCCC1 | IC50 [3]: 22.9 µM; Ratio IC50 (Homo sapiens): 3.2; inhibition [5]: < 50%; inhibition [6]: < 50%
7 | 0.7% |  |  | O=C(Nc1ccc(-c2ccc(NC(=O)[C@@H]3CCCN3)cc2)cc1)[C@@H]1CCCN1 | 
8 | 69.4% | 10.2 µM |  | COC(=O)c1ccc(-c2ccc(NC(=O)c3ccccc3)cc2)cc1 | 
9 |  |  |  | SODIUM ORTHOVANAD | IC50 [10]: 17.8 µM; IC50 [11]: 34.7 µM
10 | 71.1% | 9.5 µM | < 50% | CC(C)(C)OC(=O)N1CCC(C(=O)Nc2ccc(-c3ccc(NC(=O)C4CCN(C(=O)OC(C)(C)C)CC4)cc3)cc2)CC1 | IC50 [3]: 21.2 µM; Ratio IC50 (Homo sapiens): 2.23; IC50 [10]: 18.2 µM; inhibition [6]: < 50%
11 | 81.2% | 4.61 µM | < 50% | O=C(Nc1ccc(-c2ccc(C(=O)Nc3ccccc3)cc2)cc1)c1ccccc1 | inhibition [9]: < 50%; inhibition [5]: < 50%; inhibition [6]: < 50%
12 | 58.1% | 26.5 µM |  | CC(C)CC(=O)Nc1ccc(-c2ccc(NC(=O)CC(C)C)cn2)cc1 | 
13 | 62.8% | 18.5 µM |  | O=C(Nc1ccccc1)c1ccc(-c2ccc(C(=O)Nc3ccccc3)cc2)cc1 | 
14 | 94.1% | 2.65 µM | < 50% | O=C(Nc1ccc(-c2ccc(NC(=O)C3CCN(C(=O)c4ccccc4)CC3)cc2)cc1)C1CCN(C(=O)c2ccccc2)CC1 | IC50 [3]: 7.62 µM; Ratio IC50 (Homo sapiens): 2.88; inhibition [5]: < 50%; inhibition [6]: < 50%
15 | 84.6% | 12.5 µM |  | O=C(Nc1ccc(-c2ccc(NC(=O)C3CCCCC3)cc2)cc1)C1CCCCC1 | 
16 | 71% | 5.96 µM | < 50% | O=C(Nc1ccc(-c2ccc(NC(=O)c3ccc(F)cc3)cn2)cc1)c1ccc(F)cc1 | inhibition [9]: < 50%; IC50 [10]: 17.8 µM
17 | 98.6% | 19 µM |  | O=C(Nc1ccc(-c2ccc(NC(=O)c3ccc(F)cc3)cc2)cc1)c1ccc(F)cc1 | 
18 |  | 19.3 µM | < 50% | O=C(Nc1ccc(-c2ccc(NC(=O)c3ccco3)cc2)cc1)c1ccco1 | IC50 [3]: 51 µM; Ratio IC50 (Homo sapiens): 2.64; IC50 [10]: 38.8 µM
19 | 90.7% | 16.5 µM |  | CC(C)CC(=O)Nc1ccc(-c2ccc(NC(=O)CC(C)C)cc2)cc1 | 
20 | 7.92% |  |  | O=C(Nc1ccc(F)cc1)c1ccc(-c2ccc(C(=O)Nc3ccc(F)cc3)cc2)cc1 | 
21 | 10.3% |  |  | O=C(Nc1ccc(-c2ccc(NC(=O)C3CCNCC3)cc2)cc1)C1CCNCC1 | 
22 | 11.9% |  |  | COc1ccc(C(=O)Nc2ccc(-c3ccc(NC(=O)c4ccc(OC)cc4)cc3)cc2)cc1 | 
23 | 83.9% | 5.37 µM | < 50% | O=C(Nc1ccc(-c2ccc(NC(=O)c3ccccc3)cn2)cc1)c1ccccc1 | IC50 [3]: 26.2 µM; Ratio IC50 (Homo sapiens): 4.87; inhibition [5]: < 50%; inhibition [6]: < 50%
24 | 47.4% |  |  | COc1cc(C(=O)Nc2ccc(-c3ccc(NC(=O)c4cc(OC)c(OC)c(OC)c4)cc3)cc2)cc(OC)c1OC | 
25 | 31.5% |  |  | COC(=O)c1ccc(-c2ccc(N)cc2)cc1 | 
26 | 95.2% | 12 µM |  | O=C(Nc1ccc(-c2ccc(NC(=O)c3ccccc3)cc2)cc1)c1ccccc1 | 
27 | 43.5% |  |  | CC(C)(C)OC(=O)N1CCC[C@H]1C(=O)Nc1ccc(-c2ccc(NC(=O)[C@@H]3CCCN3C(=O)OC(C)(C)C)cc2)cc1 | 
28 | 86.4% | 11.1 µM |  | O=C(Nc1ccc(-c2ccc(NC(=O)c3ccco3)cn2)cc1)c1ccco1 | 
